ChEMBL document CHEMBL1131069 (J Med Chem, 1998)
Calls of active or inactive are those of the source. The calls are words filed in the database; no cut-off is given here.

Assays:
[1] = Neurotoxicity determined at 4 hours after the administration of compound by rotarod test(- denotes activity at 300 mg/kg); type: toxicity, organism-based; set-up: dose 300 mg/kg; details: mouse, in vivo
Outline: (§1)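 Male CF-1 mice dosed ip at 30, 100 or 300 mg/kg and tested 30 min or 4 h later on a 1-in. knurled rod turning at 6 rpm. A deficit was failure to stay on the rod for 1 min in each of three trials. Coding: ++ 100, + 300 mg/kg; - means none at 300 mg/kg.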

Rattus norvegicus [2] = test: Anticonvulsant ED50 activity by MES test in rats dosed orally; type: functional; details: po
Outline: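 Male Sprague-Dawley rats (100-150 g) dosed orally. ED50 is the dose protecting 50% of animals against maximal electroshock-induced seizures. […]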

[3] = Apparent IC50 value by [3H]batrachotoxinin-A-20-alpha-benzoate-binding test performed in rat brain synaptosomes; type: subcellular
Outline: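 Rat brain synaptosomes, about 400 µg protein per assay, incubated 2 h at 37 °C, pH 7.4, in choline chloride/HEPES/glucose/KCl medium with 10 nM [³H]batrachotoxinin-A-20α-benzoate and scorpion venom. Stopped with cold-free choline chloride/HEPES/CaCl₂/MgSO₄ washes, filtered on GF/B, bound radioactivity counted. Protein by Bradford. Apparent IC50 from quadruplicate measurements, mean ± SD.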

Rattus norvegicus [4] = test: Anticonvulsant activity was determined in rats at a dose of 30 mg/kg after 2 hour by MES test. (+ denotes activity in 0-25% of administered animals).; type: functional, organism-based; set-up: dose 30 mg/kg
Rattus norvegicus [5] = test: Anticonvulsant activity was determined in rats at a dose of 30 mg/kg after 1 hour by MES test. (++ denotes activity in 25-50% of administered animals).; type: functional, organism-based; set-up: dose 30 mg/kg
Mus musculus [6] = test: Anticonvulsant activity determined at 30 minutes after the administration of compound using MES test.(++= signify activity at 100 mg/kg); type: functional, organism-based; set-up: dose 100 mg/kg
Outline: (§2)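 Male CF-1 albino mice (18-25 g) dosed intraperitoneally at 30, 100 or 300 mg/kg. Protection against maximal electroshock-induced seizures was scored 30 min or 4 h after dosing.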

[7] = Neurotoxicity determined at 30 minutes after the administration of compound by rotarod test.(- denotes activity at 300 mg/kg); type: toxicity, organism-based; set-up: dose 300 mg/kg; details: mouse, in vivo, 0.5 h; outline: as §1
Mus musculus [8] = test: Anticonvulsant activity determined at 4 hours after the administration of compound using MES test.(++= signify activity at 100 mg/kg); type: functional, organism-based; set-up: dose 100 mg/kg; outline: as §2
[9] = Neurotoxicity determined at 4 hours after the administration of compound by rotarod test (- denotes activity at 300 mg/kg); type: toxicity, organism-based; set-up: dose 300 mg/kg; details: mouse, in vivo; outline: as §1
Rattus norvegicus [10] = test: Anticonvulsant activity was determined in rats at a dose of 30 mg/kg after 4 hour by MES test. (++ denotes activity in 25-50% of administered animals).; type: functional, organism-based; set-up: dose 30 mg/kg
[11] = Neurotoxicity determined at 30 minutes after the administration of compound by rotarod test.(+ = signify activity at 300 mg/kg); type: toxicity, organism-based; set-up: dose 300 mg/kg; details: mouse, in vivo, 0.5 h; outline: as §1
Mus musculus [12] = test: Anticonvulsant activity determined at 30 minutes after the administration of compound using MES test. (++= signify activity at 100 mg/kg); type: functional, organism-based; set-up: dose 100 mg/kg; outline: as §2
Rattus norvegicus [13] = test: Anticonvulsant activity was determined in rats at a dose of 30 mg/kg after 1 hour by MES test. (++++ denotes activity in 75-100% of administered animals); type: functional, organism-based; set-up: dose 30 mg/kg
Rattus norvegicus [14] = test: Anticonvulsant activity was determined in rats at a dose of 30 mg/kg after 4 hour by MES test. (++++ denotes activity in 75-100% of administered animals); type: functional, organism-based; set-up: dose 30 mg/kg
Mus musculus [15] = test: Anticonvulsant activity determined at 4 hours after the administration of compound using sc Ptz test.(+ = signify activity at 300 mg/kg); type: functional, organism-based; set-up: dose 300 mg/kg
Outline: (§3)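 Male CF-1 mice (18-25 g) dosed ip at 30, 100 or 300 mg/kg. Pentylenetetrazol in 0.9% NaCl was injected sc at 0.01 mL/g. Tests were run 30 min or 4 h after dosing.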

[16] = Neurotoxicity determined at 4 hours after the administration of compound by rotarod test(+ = signify activity at 300 mg/kg); type: toxicity, organism-based; set-up: dose 300 mg/kg; details: mouse, in vivo; outline: as §1
Rattus norvegicus [17] = test: Toxicity was determined in rats at a dose of 30 mg/kg after 4 hour. (+ denotes activity in 0-25% of administered animals).; type: functional, organism-based; set-up: dose 30 mg/kg
Outline: (§4)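 Male Sprague-Dawley rats given a single oral dose of 30 mg/kg and assessed for toxicity 4 h after dosing, with at least four animals per time point. Score is the fraction of animals affected (+ 0-25%); - means no toxicity.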

Rattus norvegicus [18] = test: Anticonvulsant activity was determined in rats at a dose of 30 mg/kg after 1 hour by MES test. (+ denotes activity in 0-25% of administered animals).; type: functional, organism-based; set-up: dose 30 mg/kg
Rattus norvegicus [19] = test: Anticonvulsant activity was determined in rats at a dose of 30 mg/kg after 4 hour by MES test. (+ denotes activity in 0-25% of administered animals).; type: functional, organism-based; set-up: dose 30 mg/kg
[20] = Toxicity was determined in rats at a dose of 30 mg/kg after 4 hour (- denotes no activity in administered animals).; type: organism-based; set-up: dose 30 mg/kg; details: rat, in vivo; outline: as §4
Mus musculus [21] = test: Anticonvulsant activity determined at 4 hours after the administration of compound using MES test.(+ = signify activity at 300 mg/kg); type: functional, organism-based; set-up: dose 300 mg/kg; outline: as §2
Rattus norvegicus [22] = test: Anticonvulsant activity was determined in rats at a dose of 30 mg/kg after 30 minutes by MES test. (++++ denotes activity in 75-100% of administered animals); type: functional, organism-based; set-up: dose 30 mg/kg
Mus musculus [23] = test: Anticonvulsant activity determined at 4 hours after the administration of compound using sc Ptz test. (- denotes activity at 300 mg/kg); type: functional, organism-based; set-up: dose 300 mg/kg; outline: as §3
Rattus norvegicus [24] = test: Anticonvulsant activity was determined in rats at a dose of 30 mg/kg after 2 hour by MES test. (++++ denotes activity in 75-100% of administered animals); type: functional, organism-based; set-up: dose 30 mg/kg
[25] = Neurotoxicity determined at 30 minutes after the administration of compound by rotarod test.(++= signify activity at 100 mg/kg); type: toxicity, organism-based; set-up: dose 100 mg/kg; details: mouse, in vivo, 0.5 h; outline: as §1
Mus musculus [26] = test: Anticonvulsant activity determined at 30 minutes after the administration of compound using sc Ptz test. (+++ = activity at 30 mg/kg); type: functional, organism-based; set-up: dose 30 mg/kg; outline: as §3
Rattus norvegicus [27] = test: Anticonvulsant activity was determined in rats at a dose of 30 mg/kg after 15 minutes by MES test. (++++ denotes activity in 75-100% of administered animals); type: functional, organism-based; set-up: dose 30 mg/kg
[28] = Neurotoxicity determined at 4 hours after the administration of compound by rotarod test (++= signify activity at 100 mg/kg); type: toxicity, organism-based; set-up: dose 100 mg/kg; details: mouse, in vivo; outline: as §1
Rattus norvegicus [29] = test: (§5) Toxicity was determined in rats at a dose of 30 mg/kg after 4 hour. (- denotes no activity in administered animals).; type: functional, organism-based; set-up: dose 30 mg/kg; outline: as §4
Mus musculus [30] = test: Anticonvulsant activity determined at 30 minutes after the administration of compound using MES test. (+++ = activity at 30 mg/kg); type: functional, organism-based; set-up: dose 30 mg/kg; outline: as §2
[31] = Neurotoxicity determined at 30 minutes after the administration of compound by rotarod test. (+ = signify activity at 300 mg/kg); type: toxicity, organism-based; set-up: dose 300 mg/kg; details: mouse, in vivo, 0.5 h; outline: as §1
[32] = as §5; type: organism-based; set-up: dose 30 mg/kg; details: rat, in vivo; outline: as §4
Mus musculus [33] = test: Anticonvulsant activity determined at 4 hours after the administration of compound using MES test. (++= signify activity at 100 mg/kg); type: functional, organism-based; set-up: dose 100 mg/kg; outline: as §2
[34] = Neurotoxicity determined at 4 hours after the administration of compound by rotarod test (+ = signify activity at 300 mg/kg); type: toxicity, organism-based; set-up: dose 300 mg/kg; details: mouse, in vivo; outline: as §1
Mus musculus [35] = test: Anticonvulsant activity determined at 30 minutes after the administration of compound using MES test. (+ = signify activity at 300 mg/kg); type: functional, organism-based; set-up: dose 300 mg/kg; outline: as §2

Cc1cccc(C)c1N1C(=O)c2ccccc2C1=O
Activity [1]: activity in 0-25% of administered animals | ED50 (Rattus norvegicus [2]): 231 µmol/kg | IC50 [3]: 161000 nM | Activity (Rattus norvegicus [4]): activity in 0-25% of administered animals | Activity (Rattus norvegicus [5]): activity in 0-25% of administered animals | Activity (Mus musculus [6]): activity in 0-25% of administered animals | Activity [7]: activity in 0-25% of administered animals

Cc1cccc(C)c1N1C(=O)c2ccc(Cl)cc2C1=O
Activity (Mus musculus [8]): activity in 0-25% of administered animals | Activity [9]: activity in 0-25% of administered animals | ED50 (Rattus norvegicus [2]): 354 µmol/kg | Activity (Rattus norvegicus [10]): activity in 0-25% of administered animals | Activity [11]: activity in 0-25% of administered animals | IC50 [3]: 47800 nM | Activity (Rattus norvegicus [4]): activity in 0-25% of administered animals | Activity (Mus musculus [6]): activity in 0-25% of administered animals

Cc1cccc(C)c1N1C(=O)c2ccc([N+](=O)[O-])cc2C1=O
Activity (Mus musculus [12]): Activity at 300 mg/kg | Activity (Mus musculus [8]): Activity at 300 mg/kg | ED50 (Rattus norvegicus [2]): 131 µmol/kg | Activity (Rattus norvegicus [13]): ++ | IC50 [3]: 184000 nM | Activity (Rattus norvegicus [14]): ++ | Activity (Mus musculus [15]): Activity at 300 mg/kg | Activity [7]: Activity at 300 mg/kg | Activity [16]: Activity at 300 mg/kg

Cc1cccc(C)c1N1C(=O)c2ccc(O)cc2C1=O
Activity (Rattus norvegicus [17]): activity in 0-25% of administered animals | Activity (Mus musculus [12]): activity in 0-25% of administered animals | Activity (Rattus norvegicus [18]): activity in 0-25% of administered animals | Activity (Mus musculus [8]): activity in 0-25% of administered animals | Activity [9]: activity in 0-25% of administered animals | ED50 (Rattus norvegicus [2]): 369 µmol/kg | IC50 [3]: 1860 nM | Activity [7]: activity in 0-25% of administered animals | Activity (Rattus norvegicus [19]): activity in 0-25% of administered animals

Cc1cccc(C)c1NC(=O)c1ccc(O)cc1
Activity (Mus musculus [8]): activity in 0-25% of administered animals | Activity [1]: activity in 0-25% of administered animals | Activity [20]: activity in 0-25% of administered animals | ED50 (Rattus norvegicus [2]): 284 µmol/kg | IC50 [3]: 350 nM | Activity (Rattus norvegicus [4]): activity in 0-25% of administered animals | Activity (Rattus norvegicus [5]): activity in 0-25% of administered animals | Activity [7]: activity in 0-25% of administered animals | Activity (Rattus norvegicus [19]): activity in 0-25% of administered animals

Cc1ccc(N)c(C)c1N1C(=O)c2ccccc2C1=O
Activity (Mus musculus [21]): signifies activity at 300 mg/kg

Cc1cccc(C)c1N1C(=O)c2ccc(N)cc2C1=O
Activity (Mus musculus [8]): Active | ED50 (Rattus norvegicus [2]): 25.3 µmol/kg | Activity (Rattus norvegicus [22]): Active | Activity (Mus musculus [23]): inactive | Activity (Rattus norvegicus [10]): Weak activity | Activity (Rattus norvegicus [24]): Active | Activity (Rattus norvegicus [13]): Active | Activity [25]: Active | IC50 [3]: 110 nM | Activity (Mus musculus [26]): Active | Activity (Rattus norvegicus [27]): Active | Activity [28]: Active | Activity (Rattus norvegicus [29]): Not toxic | Activity (Mus musculus [30]): Active

Cc1cccc(C)c1NC(=O)c1ccc([N+](=O)[O-])cc1
Activity [9]: Activity at 300 mg/kg | ED50 (Rattus norvegicus [2]): 52.3 µmol/kg | Activity [31]: Activity at 300 mg/kg | Activity [32]: Activity at 300 mg/kg | IC50 [3]: 250 nM | Activity (Rattus norvegicus [27]): ++ | Activity (Mus musculus [33]): Activity at 300 mg/kg

CC1(C)CC(NC(=O)c2ccc([N+](=O)[O-])cc2)CC(C)(C)N1
Activity [34]: signifies activity at 300 mg/kg | ED50 (Rattus norvegicus [2]): > 650 µmol/kg | Activity [11]: signifies activity at 300 mg/kg | Activity [32]: signifies activity at 300 mg/kg | Activity (Mus musculus [35]): signifies activity at 300 mg/kg | IC50 [3]: 25800 nM

Cc1cccc(C)c1NC(=O)c1ccc(N)cc1 [AMELTOLIDE]
Activity (Mus musculus [8]): Activity at 300 mg/kg | Activity [1]: Activity at 300 mg/kg | ED50 (Rattus norvegicus [2]): 135 µmol/kg | Activity [32]: Activity at 300 mg/kg | Activity (Rattus norvegicus [14]): ++ | Activity (Rattus norvegicus [27]): ++ | Activity [7]: Activity at 300 mg/kg

O=C1NC(=O)C(c2ccccc2)(c2ccccc2)N1 [PHENYTOIN]
ED50 (Rattus norvegicus [2]): 121 µmol/kg | IC50 [3]: 860 nM
